The list is not random: actives were taken first. Their share in the collection is about 4.4%.
MsrA inh: bovine MsrA enzyme inhibitors, primary screen, biochemical, absorbance, HTS | Methionine sulfoxide reductase A (Bos taurus) | purified bovine MsrA, absorbance read-out | inhibition, % at 15.5 µM | 360,000 tested, 0.75% active | AID 651718, 2012; in the data active = inhibition above about 4.5%;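 note: 0% = vehicle wells with enzyme and 100% = reference inhibitor wells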
AI-2 QS modul: Vibrio harveyi AI-2 quorum sensing modulators, primary screen, JMH597 strain, luminescence/OD600 ratio | AID 2094, 2009 | 300,000 tested, 0.4% active | Vibrio harveyi JMH597 AI-2 luminescence/OD600 ratio, 9 h; stronger effect = lower value; strain lacks LuxN and CqsS sensors; 0 = neutral-control median | activity change, % at 7.5 µM; in the data active = activity change below about -75%, passing the limit was not always enough;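 note: luminescence divided by OD600 gain over 9 h not by final OD600 alone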
AHR activator: AHR activators, primary screen, cell-based, luminescence, luciferase reporter, human; AID 2796, 2010; AHR-responsive luciferase reporter cells; 320,000 tested, 2.5% active; Aryl hydrocarbon receptor (Homo sapiens), P35869; activation, % at 5 µM; in the data active = activation above about 47%;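 note: 0% = vehicle wells and 100% = reference agonist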
bovine MsrA act: bovine MsrA enzyme activators, primary screen, biochemical, absorbance, HTS. Methionine sulfoxide reductase A (Bos taurus). 360,000 tested, 0.3% active. activation, % at 10.6 µM. purified bovine MsrA, absorbance read-out; in the data active = activation above about 7.5%;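 note: 0% = vehicle and 100% = reference activator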
HTR2A ag: mouse Htr2a agonists via beta-arrestin recruitment, primary screen, cell-based, luminescence | CHO-K1 mHTR2A beta-arrestin complementation; percent of 30 µM serotonin response | activation, % at 7.6 µM | 360,000 tested, 0.66% active | AID 624169, 2012;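 active = activation above a run cutoff, the mean activation of all tested compounds plus 3 SD, cut at about 14% in these data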;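 note: 0% = plate median of compound wells and 100% = 30 µM serotonin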
Tb MetRS inh: T. brucei MetRS inhibitors, primary screen, biochemical, luminescence; purified T. brucei MetRS, ATP depletion, Kinase-Glo luminescence; inhibition, % at 11.9 µM; 360,000 tested, 0.4% active; AID 624268, 2012;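 active = inhibition above a per-plate cutoff of the control wells' mean inhibition plus 3 SD, cut at about 5.5% in these data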;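 note: 0% = DMSO wells median and 100% = median of wells with control inhibitor compound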
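Assay system: T. brucei methionyl-tRNA synthetase, purified | Medium: HEPES buffer with MgCl2, KCl, DTT, spermine, BSA, pyrophosphatase | Compound: 11.9 µM single point | Incubation: 15 min enzyme-compound preincubation, 2 h reaction, 10 min detection, 25 °C | Measured by: Kinase-Glo luciferase luminescence reporting remaining unconsumed ATP | Measure: % inhibition normalized to control-well medians | Replication: Singlicate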
Tb MetRS conf: T. brucei MetRS inhibitors, confirmation, biochemical, luminescence; shares compounds with Tb MetRS inh; T. brucei MetRS enzyme, luminescence (ATP depletion); inhibition, % at 11.9 µM; 1,400 tested, 93% active; in the data active = inhibition above about 7%
Jurkat tox: Jurkat T cell cytotoxicity, cytotoxicity control for T. brucei MetRS inhibitor project, luminescence, high throughput; shares compounds with Tb MetRS inh; inhibition, % at 8.3 µM; 1,400 tested, 12% active; AID 624413, 2012; Jurkat cells viability, ATP luminescence; in the data active = inhibition above about 15%;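 note: 0% = vehicle and 100% = reference inhibitor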
Tb MetRS inh FP: T. brucei MetRS inhibitors, orthogonal assay for T. brucei MetRS inhibitor project, biochemical, fluorescence polarization | purified T. brucei MetRS | inhibition, % at 11.9 µM | 1,400 tested, 44% active | shares compounds with Tb MetRS inh; in the data active = inhibition above about 17%;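 note: 0% = vehicle wells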
An asterisk follows results filed as active; x = not tested or not shown.

SMILES	MsrA inh	AI-2 QS modul	AHR activator	bovine MsrA act	HTR2A ag	Tb MetRS inh	Tb MetRS conf	Jurkat tox	Tb MetRS inh FP
c1ccc(-c2nnc3ccc(N4CCCC4)nn23)cc1	1	5	-6	-3	0	0	x	x	x
Cc1cccc(CNc2ccc(S(=O)(=O)N3CCCCC3)cc2)c1	0	x	1	-2	-16	0	x	x	x
N#C/C(=C\c1cccs1)C(=O)NCc1ccccc1	4	17	-2	-4	2	0	x	x	x
COc1cccc(C(c2c(C)[nH]n(-c3ccccc3)c2=O)c2c(C)[nH]n(-c3ccccc3)c2=O)c1O	0	8	12	-6	1	8.1*	2	-2	2
COc1ccc(/C=N/NC(=O)c2cc(O)c(O)c(O)c2)cc1Cn1cc([N+](=O)[O-])cn1	2	30	x	-5	1	5.6*	13*	2	9
CCn1ncc(/C=N\NC(=O)COc2cc(C)cc(C)c2)c1C	0	27	5	-5	3	0	x	x	x
Cc1cccc(CCN=C(N)NS(=O)(=O)c2ccccc2)c1	0	2	3	2	-5	6.2*	14*	6	5
CCO[C@H]1OC(C(=O)NCc2nc3ccccc3[nH]2)=C[C@@H](c2ccc(C(F)(F)F)cc2)[C@@H]1CCCO	0	10	3	0	4	11*	35*	6	12
CCCCCn1c(C)c(CC(=O)Nc2ccc(Oc3cccnc3)c(C)c2)c2ccccc21	1	x	x	x	x	x	x	x	x
COc1ccc(CCN2C(=S)N(C)C(=O)C2CC(=O)Nc2ccc(F)cc2)cc1 (centres undefined)	0	4	2	-5	-3	58*	81*	6	51*
CN(C)CCCNC(=O)C1(O)c2cc(Br)ccc2NC(=O)N1c1c(F)cccc1F (centres undefined)	0	6	2	-2	4	0	x	x	x
CN(C)c1ccc(/C=N/n2c(C3CCCCC3)n[nH]c2=S)cc1	4	-29	-2	-12	3	-2	x	x	x
O=C(O)CCc1ccc(S(=O)(=O)Nc2ccccc2N2CCCCC2)cc1	-1	x	2	-4	-1	0	x	x	x
COc1cccc(CC(=O)Nc2nc3ccccc3[nH]2)c1	0	-3	10	-11	4	6.0*	14*	0	7
COC(=O)c1sc(-c2ccc(Cl)cc2)cc1NC(=O)COCC(=O)O	3	-4	1	-4	-1	38*	37*	8	25*
Cc1ccccc1NS(=O)(=O)c1ccc(C(=O)N2CCCC2)cc1	-1	-6	-3	-2	7	0	x	x	x
O=C(NCc1nc2ccccc2[nH]1)C1=C[C@H](c2coc3ccccc3c2=O)C[C@H](OCCCCO)O1	-1	21	3	-7	-1	17*	53*	-3	18*
Cc1cc(SCC(=O)N/N=C/c2ccc(O)cc2O)c(C)cc1Br	0	38	1	1	4	52*	92*	41*	75*
O=C(COc1ccc2ccccc2c1)Nc1nc2ccccc2[nH]1	1	x	12	1	7	9.1*	12*	2	5
O=C(Cn1cnc2ccccc21)Nc1cc(C(F)(F)F)ccc1N1CCOCC1	-1	5	1	2	3	27*	43*	-2	23*
CCS(=O)(=O)N1CCN(c2ccc(Cl)cc2[N+](=O)[O-])CC1	1	24	-3	-4	5	5.7*	14*	8	7
CCC1CCCCN1CCCNC(=O)CSc1nc2nc(C)c(Cc3ccc(C)cc3)c(C)n2n1 (centres undefined)	0	28	-2	1	-3	0	x	x	x
O=C(C1=C[C@@H](c2csc3ccccc23)C[C@@H](OCCCCO)O1)N1CCN(Cc2ccc3c(c2)OCO3)CC1	1	-4	3	-2	35*	12*	48*	1	27*
CCCCc1c(-c2ccccc2OC)ncn1CCc1cccc(F)c1	1	x	x	-7	-8	-1	x	x	x
c1ccc2cc(OCc3nc4ccccc4[nH]3)ccc2c1	1	79	0	0	-1	6.0*	6.8*	4	9
SMILES	MsrA inh	AI-2 QS modul	AHR activator	bovine MsrA act	HTR2A ag	Tb MetRS inh	Tb MetRS conf	Jurkat tox	Tb MetRS inh FP
Cc1cc(C(=O)Nc2ccccc2C)n(-c2ccccc2)n1	0	5	0	-2	-1	-1	x	x	x
O=C(Nc1ccc(N2CCOCC2)cc1)C1CC1	1	-1	-3	-2	0	-1	x	x	x
O=C(NCc1nc2ccccc2[nH]1)c1cccc(S(=O)(=O)N2CCCC2)c1	0	11	4	-3	-2	7.9*	19*	-7	14
COc1cccc(/C=C/C(=O)c2cccc([N+](=O)[O-])c2)c1OC	1	26	14	-11	1	-1	x	x	x
COc1cc2c(cc1OC)CN(c1ccc([N+](=O)[O-])cc1C#N)CC2	1	34	2	-3	-2	11*	19*	19*	8
COc1ccccc1N1CCN(C(=O)C(=O)c2c(C)[nH]c3ccccc23)CC1	1	25	3	-6	2	6.6*	19*	1	4
COc1ccc(OC)c(-n2c(SCC(=O)Nc3cc(C)on3)nnc2-c2c[nH]c3ccccc23)c1	0	6	7	-10	-8	18*	25*	6	9
CC[C@H](C)[C@H](NC(=O)OCc1ccccc1)C(=O)OCC(=O)N1CCN(c2ccc(OC)cc2)CC1	-1	x	x	3	9	0	x	x	x
COc1ccc(S(=O)(=O)N2CC(=O)Nc3ccccc32)cc1Cl	-1	9	5	-2	0	0	x	x	x

Bioassay records (PubChem)
